Measured values as given in ChEMBL document CHEMBL1144880, “Identification of phenylisoxazolines as novel and viable antibacterial agents active against Gram-positive pathogens” (J Med Chem, 2003).
≈ marks a conversion by molar mass, not a printed value.

What was measured:
[1] = Plasma clearance in Male Sprague-Dawley Rat (10.1 mg/kg iv); assay type: ADME, organism-based
How it was run: (§1)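 Male Sprague-Dawley rats dosed intravenously or orally. Intact compound measured in plasma by HPLC-UV after protein-precipitation sample preparation. Half-life reported as harmonic mean apparent terminal disposition half-life. Bioavailability is absolute oral bioavailability. Some comparator values are archival data.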

[2] = Plasma clearance in Male Sprague-Dawley Rat (49.4 mg/kg po); assay type: ADME, organism-based; how it was run: as §1
[3] = Absolute oral bioavailability in Male Sprague-Dawley Rat (10.1 mg/kg iv); assay type: ADME, organism-based; conditions: in vivo; how it was run: as §1
[4] = Absolute oral bioavailability in Male Sprague-Dawley Rat (49.4 mg/kg po); assay type: ADME, organism-based; conditions: in vivo; how it was run: as §1
[5] = Cmax value in Male Sprague-Dawley Rat at dose 49.4 (mg/kg po); assay type: ADME, organism-based; design: dose 49.4 mg/kg, route oral; conditions: in vivo; how it was run: as §1
[6] = Tmax value in Male Sprague-Dawley Rat at dose 49.4 (mg/kg po) [tmax (h)]; assay type: ADME, organism-based; conditions: in vivo; how it was run: as §1
[7] = Volume distribution in Male Sprague-Dawley Rat (10.1 mg/kg iv); assay type: ADME, organism-based; conditions: in vivo, read-out: Vss
How it was run: (§2)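 Male Sprague-Dawley rats given the compound intravenously. Intact compound in plasma was measured by HPLC-UV after protein-precipitation sample preparation.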

[8] = Harmonic mean apparent terminal disposition half-life [t1/2beta (h)] in Male Sprague-Dawley Rat at dose 10.1 (mg/kg iv); assay type: ADME, organism-based; conditions: in vivo, read-out: T1/2 beta (converted); how it was run: as §1
[9] = Harmonic mean apparent terminal disposition half-life [t1/2beta (h)] in Male Sprague-Dawley Rat at dose 49.4 (mg/kg po); assay type: ADME, organism-based; conditions: in vivo, read-out: T1/2 beta (converted); how it was run: as §1
Enterococcus faecalis = assay: In vitro minimum inhibitory concentration (MIC) against Enterococcus faecalis UC9217; assay type: functional
How it was run: (§3)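 MIC determined by standard broth microdilution, defined as the lowest drug concentration (µg/mL) inhibiting visible growth.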

Escherichia coli = assay: In vitro minimum inhibitory concentration (MIC) against Escherichia coli UC6674; assay type: functional; how it was run: as §3
Haemophilus influenzae = assay: In vitro minimum inhibitory concentration (MIC) against Haemophilus influenzae UC30063; assay type: functional; how it was run: as §3
Homo sapiens = species: Homo sapiens; assay: Compound was evaluated for metabolic stability via In vitro Human 5E6 cell at 25 uM concentration; assay type: functional
Moraxella catarrhalis = assay: In vitro minimum inhibitory concentration (MIC) against Moraxella catarrhalis UC30610; assay type: functional; how it was run: as §3
Mus musculus [10] = assay: In Vivo effective dose required for antibacterial activity in a systemic mouse infection model (SMIM) upon peroral administration against Staphylococcus aureus UC9213; assay type: functional; conditions: po
How it was run: (§4)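 Compound was given orally at 1 and 5 h after infection. Deaths were monitored for at least 6 days, and ED50 (dose curing 50% of mice) was calculated by probit analysis.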

Rattus norvegicus = species: Rattus norvegicus; assay: Compound was evaluated for metabolic stability via In vitro Rat 5E6 cell at 50 uM concentration; assay type: functional
Streptococcus pneumoniae = assay: In vitro minimum inhibitory concentration (MIC) against Streptococcus pneumoniae UC9912; assay type: functional; how it was run: as §3
Staphylococcus aureus [11] = assay: In vitro minimum inhibitory concentration (MIC) against Staphylococcus aureus UC12673; assay type: functional; how it was run: as §3
Staphylococcus aureus [12] = assay: In vitro minimum inhibitory concentration (MIC) against Staphylococcus aureus UC9213; assay type: functional; how it was run: as §3
[13] = test system: Staphylococcus epidermidis; assay: In vitro minimum inhibitory concentration (MIC) against Staphylococcus epidermidis UC12084; assay type: functional; how it was run: as §3
[14] = Cmax value in Male Sprague-Dawley Rat at dose 10.1 (mg/kg iv); assay type: ADME, organism-based; design: dose 10.1 mg/kg, route intravenous; conditions: in vivo; how it was run: as §1
[15] = Plasma clearance in Male Sprague-Dawley Rat (48.9 mg/kg po); assay type: ADME, organism-based; how it was run: as §1
[16] = Plasma clearance in Male Sprague-Dawley Rat (8.98 mg/kg iv); assay type: ADME, organism-based; how it was run: as §1
[17] = Absolute oral bioavailability in Male Sprague-Dawley Rat (48.9 mg/kg po); assay type: ADME, organism-based; conditions: in vivo; how it was run: as §1
[18] = Absolute oral bioavailability in Male Sprague-Dawley Rat (8.98 mg/kg iv); assay type: ADME, organism-based; conditions: in vivo; how it was run: as §1
[19] = Cmax value in Male Sprague-Dawley Rat at dose 48.9 (mg/kg po); assay type: ADME, organism-based; design: dose 48.9 mg/kg, route oral; conditions: in vivo; how it was run: as §1
[20] = Cmax value in Male Sprague-Dawley Rat at dose 8.98 (mg/kg iv); assay type: ADME, organism-based; design: dose 8.98 mg/kg, route intravenous; conditions: in vivo; how it was run: as §1
[21] = Tmax value in Male Sprague-Dawley Rat at dose 48.9 (mg/kg po) [tmax (h)]; assay type: ADME, organism-based; conditions: in vivo; how it was run: as §1
[22] = Volume distribution in Male Sprague-Dawley Rat (8.98 mg/kg iv); assay type: ADME, organism-based; conditions: in vivo, read-out: Vss; how it was run: as §2
[23] = Harmonic mean apparent terminal disposition half-life [t1/2beta (h)] in Male Sprague-Dawley Rat at dose 48.9 (mg/kg po); assay type: ADME, organism-based; conditions: in vivo, read-out: T1/2 beta (converted); how it was run: as §1
[24] = Harmonic mean apparent terminal disposition half-life [t1/2beta (h)] in Male Sprague-Dawley Rat at dose 8.98 (mg/kg iv); assay type: ADME, organism-based; conditions: in vivo, read-out: T1/2 beta (converted); how it was run: as §1
CYP2C9 [25] = target: T1, CYP2C9 (Homo sapiens, UniProt P11712); assay: Inhibition of heterologously expressed human Cytochrome P450 2C9 at 10 uM; assay type: ADME; design: scale not given: the % may be the effect or the level left; conditions: read-out: Control of P-450 marker
How it was run: (§5)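 Human cDNA-expressed CYP1A2, 2C9, 2D6 and 3A4 microsomes incubated with compound at 10 or 100 µM plus CYP marker substrates. Marker metabolite formation quantified by HPLC with radiochemical detection and expressed as % of control, mean ± SD of triplicates.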

CYP2C9 [26] = target: T1, CYP2C9; assay: Inhibition of heterologously expressed human Cytochrome P450 2C9 at 100 uM; assay type: ADME; design: scale not given: the % may be the effect or the level left; conditions: read-out: Control of P-450 marker; how it was run: as §5
CYP2D6 [27] = target: T2, CYP2D6 (Homo sapiens, UniProt P10635); assay: Inhibition of heterologously expressed human Cytochrome P450 2D6 at 100 uM; assay type: ADME; design: scale not given: the % may be the effect or the level left; conditions: read-out: Control of P-450 marker; how it was run: as §5
CYP2D6 [28] = target: T2, CYP2D6; assay: Inhibition of heterologously expressed human Cytochrome P450 2D6 at 10 uM; assay type: ADME; design: scale not given: the % may be the effect or the level left; conditions: read-out: Control of P-450 marker; how it was run: as §5
CYP3A4 [29] = target: T3, CYP3A4 (Homo sapiens, UniProt P08684); assay: Inhibition of heterologously expressed human Cytochrome P450 3A4 at 10 uM; assay type: ADME; design: scale not given: the % may be the effect or the level left; conditions: read-out: Control of P-450 marker; how it was run: as §5
CYP3A4 [30] = target: T3, CYP3A4; assay: Inhibition of heterologously expressed human Cytochrome P450 3A4 at 100 uM; assay type: ADME; design: scale not given: the % may be the effect or the level left; conditions: read-out: Control of P-450 marker; how it was run: as §5
CYP1A2 [31] = target: T4, CYP1A2 (Homo sapiens, UniProt P05177); assay: Inhibition of heterologously expressed human Cytochrome P450 1A2 at 10 uM; assay type: ADME; design: scale not given: the % may be the effect or the level left; conditions: read-out: Control of P-450 marker; how it was run: as §5
T4 sequence (P05177 whole entry): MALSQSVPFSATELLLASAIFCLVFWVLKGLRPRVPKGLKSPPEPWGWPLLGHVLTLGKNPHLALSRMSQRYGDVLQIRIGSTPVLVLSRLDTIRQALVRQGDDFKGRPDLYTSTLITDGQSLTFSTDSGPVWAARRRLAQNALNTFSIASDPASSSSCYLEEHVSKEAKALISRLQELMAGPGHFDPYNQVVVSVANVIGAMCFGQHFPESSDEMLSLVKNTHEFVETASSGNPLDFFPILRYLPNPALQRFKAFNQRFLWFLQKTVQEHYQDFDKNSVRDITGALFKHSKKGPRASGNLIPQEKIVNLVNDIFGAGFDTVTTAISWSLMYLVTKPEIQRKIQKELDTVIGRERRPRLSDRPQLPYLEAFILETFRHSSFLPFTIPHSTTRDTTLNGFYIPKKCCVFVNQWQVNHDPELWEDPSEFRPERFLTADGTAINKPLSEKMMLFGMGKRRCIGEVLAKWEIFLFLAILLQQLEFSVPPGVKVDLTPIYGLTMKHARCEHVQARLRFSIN

CYP1A2 [32] = target: T4, CYP1A2; assay: Inhibition of heterologously expressed human Cytochrome P450 1A2 at 100 uM; assay type: ADME; design: scale not given: the % may be the effect or the level left; conditions: read-out: Control of P-450 marker; how it was run: as §5
Mus musculus [33] = assay: In Vivo effective dose required for antibacterial activity in a systemic mouse infection model (SMIM) upon oral administration against Staphylococcus aureus UC9213; assay type: functional; how it was run: as §4

T1 sequence (P11712 whole entry): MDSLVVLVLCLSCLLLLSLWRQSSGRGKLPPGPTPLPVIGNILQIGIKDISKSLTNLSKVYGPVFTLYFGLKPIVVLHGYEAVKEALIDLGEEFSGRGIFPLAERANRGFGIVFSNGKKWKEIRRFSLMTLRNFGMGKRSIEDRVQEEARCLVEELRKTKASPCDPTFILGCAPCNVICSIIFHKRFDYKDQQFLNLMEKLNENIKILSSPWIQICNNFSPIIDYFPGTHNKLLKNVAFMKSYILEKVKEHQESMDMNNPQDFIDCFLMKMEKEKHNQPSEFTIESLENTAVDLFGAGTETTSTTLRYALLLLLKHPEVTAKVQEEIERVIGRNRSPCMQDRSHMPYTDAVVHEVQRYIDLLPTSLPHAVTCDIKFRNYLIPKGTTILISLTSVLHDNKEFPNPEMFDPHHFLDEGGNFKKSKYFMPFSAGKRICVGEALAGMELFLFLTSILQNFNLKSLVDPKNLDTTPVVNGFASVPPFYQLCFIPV
T3 sequence (P08684 whole entry): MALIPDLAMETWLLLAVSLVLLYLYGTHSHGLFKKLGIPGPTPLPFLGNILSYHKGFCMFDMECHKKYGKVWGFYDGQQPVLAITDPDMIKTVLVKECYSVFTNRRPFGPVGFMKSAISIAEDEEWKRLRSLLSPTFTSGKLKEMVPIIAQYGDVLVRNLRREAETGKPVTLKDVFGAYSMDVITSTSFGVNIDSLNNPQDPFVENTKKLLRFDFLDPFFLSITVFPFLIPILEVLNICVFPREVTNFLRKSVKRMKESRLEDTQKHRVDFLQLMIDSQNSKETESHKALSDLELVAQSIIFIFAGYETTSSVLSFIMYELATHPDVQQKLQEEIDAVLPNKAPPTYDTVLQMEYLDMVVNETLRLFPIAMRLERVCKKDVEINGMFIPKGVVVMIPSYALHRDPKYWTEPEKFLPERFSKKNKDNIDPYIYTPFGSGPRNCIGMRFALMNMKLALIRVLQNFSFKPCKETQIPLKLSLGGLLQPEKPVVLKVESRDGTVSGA
T2 sequence (P10635 whole entry): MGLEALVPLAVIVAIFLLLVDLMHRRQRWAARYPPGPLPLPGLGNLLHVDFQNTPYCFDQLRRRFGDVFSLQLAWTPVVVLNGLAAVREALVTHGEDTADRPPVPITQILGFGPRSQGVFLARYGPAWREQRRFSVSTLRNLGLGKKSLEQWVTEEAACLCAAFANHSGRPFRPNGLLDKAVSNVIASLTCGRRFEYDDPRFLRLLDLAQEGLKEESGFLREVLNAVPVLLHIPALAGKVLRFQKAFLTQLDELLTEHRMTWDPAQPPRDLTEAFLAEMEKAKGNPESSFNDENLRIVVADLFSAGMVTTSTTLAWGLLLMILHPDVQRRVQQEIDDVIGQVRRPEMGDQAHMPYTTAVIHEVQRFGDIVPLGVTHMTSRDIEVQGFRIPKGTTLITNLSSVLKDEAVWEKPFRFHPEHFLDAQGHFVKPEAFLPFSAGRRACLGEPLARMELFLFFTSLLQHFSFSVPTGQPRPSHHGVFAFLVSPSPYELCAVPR

Molecule `CC(=O)NC[C@H]1CC(c2ccc(N3CCN(C(=O)CO)CC3)c(F)c2)=NO1` has a clearance [1] of 26.2 mL/min/kg, a CL/F [2] of 30.8 mL/min/kg and a bioavailability [3] of 100%. It also gave a bioavailability [4] of 86%, a Cmax [5] of 6170 ng/mL and a Tmax [6] of 150 min. For the same molecule, the Vd [7] was 0.95 L/kg, the half-life [8] was 36.6 min and the half-life [9] was 42 min. For the same molecule, the MIC (Enterococcus faecalis) was 4 µg/mL (≈ 10.6 µM), the MIC (Escherichia coli) was over 16 µg/mL and the MIC (Haemophilus influenzae) was over 16 µg/mL. For the same molecule, the Remaining at 40 min (Homo sapiens) was 101%, the MIC (Moraxella catarrhalis) was 8 µg/mL (≈ 21.1 µM) and the ED50 (Mus musculus [10]) was 9.1 mg/kg. It also gave a Remaining at 40 min (Rattus norvegicus) of 100%, an MIC (Streptococcus pneumoniae) of 1 µg/mL (≈ 2.64 µM) and an MIC (Staphylococcus aureus [11]) of 4 µg/mL (≈ 10.6 µM). It also gave an MIC (Staphylococcus aureus [12]) of 4 µg/mL (≈ 10.6 µM), an MIC [13] of 1 µg/mL (≈ 2.64 µM) and a Cmax [14] of 17700 ng/mL.
Work on `CC(=O)NC[C@H]1CC(c2ccc(N3CCOCC3)c(F)c2)=NO1` yielded a CL/F [15] of 8.6 mL/min/kg, a clearance [16] of 12.4 mL/min/kg and a bioavailability [17] of 143%. The bioavailability [18] was 100%, the Cmax [19] was 12200 ng/mL and the Cmax [20] was 17700 ng/mL. It also gave a Tmax [21] of 192 min, a Vd [22] of 0.6 L/kg and a half-life [23] of 36 min. It also gave a half-life [24] of 28.2 min, an activity at 10 µM (CYP2C9 [25]) of 92.1% and an activity at 100 µM (CYP2C9 [26]) of 95.8%. The activity at 100 µM (CYP2D6 [27]) was 103%, the activity at 10 µM (CYP2D6 [28]) was 101% and the activity at 10 µM (CYP3A4 [29]) was 88.9%. For the same molecule, the activity at 100 µM (CYP3A4 [30]) was 92.1%, the activity at 10 µM (CYP1A2 [31]) was 100% and the activity at 100 µM (CYP1A2 [32]) was 102%. It also gave an MIC (Enterococcus faecalis) of 8 µg/mL (≈ 24.9 µM), an MIC (Escherichia coli) of over 16 µg/mL and an MIC (Haemophilus influenzae) of over 16 µg/mL. For the same molecule, the “Remaining at 40 min” value (Homo sapiens) was 100%, the MIC (Moraxella catarrhalis) was 16 µg/mL (≈ 49.8 µM) and the ED50 (Mus musculus [33]) was 16.5 mg/kg. The “Remaining at 40 min” value (Rattus norvegicus) was 87%, the MIC (Streptococcus pneumoniae) was 1 µg/mL (≈ 3.11 µM) and the MIC (Staphylococcus aureus [11]) was 4 µg/mL (≈ 12.4 µM). The MIC (Staphylococcus aureus [12]) was 4 µg/mL (≈ 12.4 µM) and the MIC [13] was 2 µg/mL (≈ 6.22 µM).
